Read-outs that look alike come from different tables or passages of the source.
Legend:
SIRT5 [1] = details: cited from earlier work
SIRT5 [2] = details: cited from earlier work; remark: listed apart in the source
HEK293 cells = assay: Intracellular NAD+ level, HEK293 cells; type: cell-based, human; details: HEK293, 1 mM, 6 h
In short: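 HEK293 cells (DMEM, 10% FBS, 37 °C, 5% CO2) incubated with 1 mM NR or NARH for 6 h. Harvested, counted by hemocytometer, pelleted, and extracted in ice-cold 7% perchloric acid (three vortex/ice-sonication cycles). NAD+ measured by enzymatic cycling assay. Three independent experiments ± SD; Student's t-test.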

[3] = physiological NAM concentrations

| Structure (SMILES) | effect on deacetylase activity of SIRT5 (SIRT5 [1]; [3]) | effect on desuccinylase activity of SIRT5 (SIRT5 [2]; [3]) | intracellular NAD+ content (HEK293 cells) | effect on deacetylase activity of SIRT5 (SIRT5 [1]) | effect on desuccinylase activity of SIRT5 (SIRT5 [2]) |
| --- | --- | --- | --- | --- | --- |
| NC(=O)c1cccnc1 [NAM, nicotinamide] | negligible changes | potently inhibit | – | – | – |
| NC(=O)c1ccc[n+]([C@@H]2O[C@H](CO)[C@@H](O)[C@H]2O)c1 [NR, nicotinamide riboside] | – | – | nearly two-fold increase | selectively activates | negligible changes |
